pIC50, pKi: −log10 of the molar value.
Experiments:
Carbonic anhydrase 9 = Carbonic anhydrase 9 (Homo sapiens, UniProt Q16790); test: Inhibition of carbonic anhydrase 9 (unknown origin) preincubated for 15 mins by stopped flow CO2 hydration assay
Carbonic anhydrase 12 = Carbonic anhydrase 12 (Homo sapiens, UniProt O43570)
HT-29 [1] = test: Cytotoxicity against human HT-29 cells assessed as reduction in cell viability after 48 hrs under normoxic conditions by MTT assay; format: functional, cell-based; settings: for pIC50: HT-29, 48 h
Summary of the method: (§1)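 Cells cultured in high-glucose DMEM with 20% FBS at 37 °C and 5% CO2, seeded at 1x10^4/well, then dosed 24 h later (0–200 μM) for 48 h. Hypoxia: 1% O2, 5% CO2, balance N2 in a hypoxic workstation; normoxia: 20% O2 in air, 5% CO2. MTT (1 mg/ml) for 30 min at 37 °C, formazan dissolved in DMSO, A550. Untreated control set to 100%; quadruplicates, ≥3 cell batches, mean ± S.E.M.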

MDA-MB-231 [2] = test: Cytotoxicity against human MDA-MB-231 cells assessed as reduction in cell viability after 48 hrs under normoxic conditions by MTT assay; format: functional, cell-based; settings: for pIC50: MDA-MB-231, 48 h; summary of the method: as §1
PC-3 [3] = test: Cytotoxicity against human PC3 cells assessed as reduction in cell viability after 48 hrs under normoxic conditions by MTT assay; format: functional, cell-based; settings: for pIC50: PC-3, 48 h; summary of the method: as §1
HT-29 [4] = test: Cytotoxicity against human HT-29 cells assessed as reduction in cell viability after 48 hrs under hypoxic conditions by MTT assay; format: functional, cell-based; settings: for pIC50: HT-29, 48 h; summary of the method: as §1
MDA-MB-231 [5] = test: Cytotoxicity against human MDA-MB-231 cells assessed as reduction in cell viability after 48 hrs under hypoxic conditions by MTT assay; format: functional, cell-based; settings: for pIC50: MDA-MB-231, 48 h; summary of the method: as §1
PC-3 [6] = test: Cytotoxicity against human PC3 cells assessed as reduction in cell viability after 48 hrs under hypoxic conditions by MTT assay; format: functional, cell-based; settings: for pIC50: PC-3, 48 h; summary of the method: as §1
MDA-MB-231 [7] = test: Cytotoxicity against human MDA-MB-231 cells assessed as cell viability at 200 uM after 48 hrs under hypoxic conditions by MTT assay (reference value: 100%); format: functional; settings: MDA-MB-231, 48 h, read-out: Activity; summary of the method: as §1
MDA-MB-231 [8] = test: Cytotoxicity against human MDA-MB-231 cells assessed as cell viability at 30 uM after 48 hrs under normoxic conditions by MTT assay (reference value: 100%); format: functional; settings: MDA-MB-231, 48 h, read-out: Activity; summary of the method: as §1
MDA-MB-231 [9] = test: Cytotoxicity against human MDA-MB-231 cells assessed as cell viability at 100 uM after 48 hrs under normoxic conditions by MTT assay (reference value: 100%); format: functional; settings: MDA-MB-231, 48 h, read-out: Activity; summary of the method: as §1
MDA-MB-231 [10] = test: Cytotoxicity against human MDA-MB-231 cells assessed as cell viability at 200 uM after 48 hrs under normoxic conditions by MTT assay (reference value: 100%); format: functional; settings: MDA-MB-231, 48 h, read-out: Activity; summary of the method: as §1
MDA-MB-231 [11] = test: Cytotoxicity against human MDA-MB-231 cells assessed as cell viability at 100 uM after 48 hrs under hypoxic conditions by MTT assay (reference value: 100%); format: functional; settings: MDA-MB-231, 48 h, read-out: Activity; summary of the method: as §1
MDA-MB-231 [12] = test: Cytotoxicity against human MDA-MB-231 cells assessed as cell viability at 30 uM after 48 hrs under hypoxic conditions by MTT assay (reference value: 100%); format: functional; settings: MDA-MB-231, 48 h, read-out: Activity; summary of the method: as §1
PC-3 [13] = test: Cytotoxicity against human PC3 cells assessed as cell viability at 30 uM after 48 hrs under normoxic conditions by MTT assay (reference value: 100%); format: functional; settings: PC-3, 48 h, read-out: Activity; summary of the method: as §1
PC-3 [14] = test: Cytotoxicity against human PC3 cells assessed as cell viability at 100 uM after 48 hrs under normoxic conditions by MTT assay (reference value: 100%); format: functional; settings: PC-3, 48 h, read-out: Activity; summary of the method: as §1
PC-3 [15] = test: Cytotoxicity against human PC3 cells assessed as cell viability at 200 uM after 48 hrs under normoxic conditions by MTT assay (reference value: 100%); format: functional; settings: PC-3, 48 h, read-out: Activity; summary of the method: as §1
PC-3 [16] = test: Cytotoxicity against human PC3 cells assessed as cell viability at 30 uM after 48 hrs under hypoxic conditions by MTT assay (reference value: 100%); format: functional; settings: PC-3, 48 h, read-out: Activity; summary of the method: as §1
PC-3 [17] = test: Cytotoxicity against human PC3 cells assessed as cell viability at 100 uM after 48 hrs under hypoxic conditions by MTT assay (reference value: 100%); format: functional; settings: PC-3, 48 h, read-out: Activity; summary of the method: as §1
PC-3 [18] = test: Cytotoxicity against human PC3 cells assessed as cell viability at 200 uM after 48 hrs under hypoxic conditions by MTT assay (reference value: 100%); format: functional; settings: PC-3, 48 h, read-out: Activity; summary of the method: as §1
HT-29 [19] = test: Cytotoxicity against human HT-29 cells assessed as cell viability at 30 uM after 48 hrs under normoxic conditions by MTT assay (reference value: 100%); format: functional; settings: Homo sapiens, HT-29, 48 h; read-out: Activity; summary of the method: as §1
HT-29 [20] = test: Cytotoxicity against human HT-29 cells assessed as cell viability at 100 uM after 48 hrs under normoxic conditions by MTT assay (reference value: 100%); format: functional; settings: Homo sapiens, HT-29, 48 h; read-out: Activity; summary of the method: as §1
HT-29 [21] = test: Cytotoxicity against human HT-29 cells assessed as cell viability at 200 uM after 48 hrs under normoxic conditions by MTT assay (reference value: 100%); format: functional; settings: Homo sapiens, HT-29, 48 h; read-out: Activity; summary of the method: as §1
HT-29 [22] = test: Cytotoxicity against human HT-29 cells assessed as cell viability at 30 uM after 48 hrs under hypoxic conditions by MTT assay (reference value: 100%); format: functional; settings: Homo sapiens, HT-29, 48 h; read-out: Activity; summary of the method: as §1
HT-29 [23] = test: Cytotoxicity against human HT-29 cells assessed as cell viability at 100 uM after 48 hrs under hypoxic conditions by MTT assay (reference value: 100%); format: functional; settings: Homo sapiens, HT-29, 48 h; read-out: Activity; summary of the method: as §1
HT-29 [24] = test: Cytotoxicity against human HT-29 cells assessed as cell viability at 200 uM after 48 hrs under hypoxic conditions by MTT assay (reference value: 100%); format: functional; settings: Homo sapiens, HT-29, 48 h; read-out: Activity; summary of the method: as §1

Sequence of Carbonic anhydrase 12 (O43570 whole entry): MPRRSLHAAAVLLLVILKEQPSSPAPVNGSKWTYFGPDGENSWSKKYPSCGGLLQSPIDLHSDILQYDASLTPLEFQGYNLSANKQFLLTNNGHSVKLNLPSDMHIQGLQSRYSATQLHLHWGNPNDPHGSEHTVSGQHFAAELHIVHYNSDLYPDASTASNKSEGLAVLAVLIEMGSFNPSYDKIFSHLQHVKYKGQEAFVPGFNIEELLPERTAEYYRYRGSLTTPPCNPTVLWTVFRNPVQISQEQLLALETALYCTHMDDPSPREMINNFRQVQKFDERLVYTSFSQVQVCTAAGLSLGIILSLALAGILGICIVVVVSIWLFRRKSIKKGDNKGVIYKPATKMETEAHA

SMILES | pKi (Carbonic anhydrase 9) | pKi (Carbonic anhydrase 12) | Activity (HT-29 [1]) | pIC50 (HT-29 [1]) | Activity (MDA-MB-231 [2]) | pIC50 (MDA-MB-231 [2]) | Activity (PC-3 [3]) | pIC50 (PC-3 [3]) | Activity (HT-29 [4]) | pIC50 (HT-29 [4]) | Activity (MDA-MB-231 [5]) | pIC50 (MDA-MB-231 [5]) | Activity (PC-3 [6]) | pIC50 (PC-3 [6]) | viability at 200 µM (MDA-MB-231 [7]) [%] | viability at 30 µM (MDA-MB-231 [8]) [%] | viability at 100 µM (MDA-MB-231 [9]) [%] | viability at 200 µM (MDA-MB-231 [10]) [%] | viability at 100 µM (MDA-MB-231 [11]) [%] | viability at 30 µM (MDA-MB-231 [12]) [%] | other results
Cc1cc(C)[n+](-c2cc(S(N)(=O)=O)cc([N+](=O)[O-])c2O)c(C)c1.[O-][Cl+3]([O-])([O-])[O-] | 6.82 | 6.66 | Dose-dependent effect | < 3.70 | Dose-dependent effect | > 4.52 | Dose-dependent effect | 3.85 | Dose-dependent effect | < 3.70 | Dose-dependent effect | < 3.70 | Dose-dependent effect | < 3.70 | 98.3 | 40.7 | 2.9 | 4 | 111 | 98.9 | viability at 30 µM (PC-3 [13]): 77.4%; viability at 100 µM (PC-3 [14]): 58%; viability at 200 µM (PC-3 [15]): 50.3%; viability at 30 µM (PC-3 [16]): 97.7%; viability at 100 µM (PC-3 [17]): 104%; viability at 200 µM (PC-3 [18]): 88.9%; viability at 30 µM (HT-29 [19]): 101%; viability at 100 µM (HT-29 [20]): 97.2%; viability at 200 µM (HT-29 [21]): 89.4%; viability at 30 µM (HT-29 [22]): 72.2%; viability at 100 µM (HT-29 [23]): 62.5%; viability at 200 µM (HT-29 [24]): 59.4%
NS(=O)(=O)c1cc(NC(=O)Nc2c(F)c(F)c(F)c(F)c2F)c(O)c([N+](=O)[O-])c1 | 6.54 | 7.10 | Dose-dependent effect | < 3.70 | Dose-dependent effect | < 3.70 | Dose-dependent effect | < 3.70 | Dose-dependent effect | < 3.70 | Dose-dependent effect | 4.00 | Dose-dependent effect | < 3.70 | 40.5 | 95.7 | 66.7 | 60.2 | 50.2 | 56.2 | viability at 30 µM (PC-3 [13]): 69%; viability at 100 µM (PC-3 [14]): 61.7%; viability at 200 µM (PC-3 [15]): 60.2%; viability at 30 µM (PC-3 [16]): 63.2%; viability at 100 µM (PC-3 [17]): 53.2%; viability at 200 µM (PC-3 [18]): 50.6%; viability at 30 µM (HT-29 [19]): 106%; viability at 100 µM (HT-29 [20]): 102%; viability at 200 µM (HT-29 [21]): 99.6%; viability at 30 µM (HT-29 [22]): 75.6%; viability at 100 µM (HT-29 [23]): 70.2%; viability at 200 µM (HT-29 [24]): 65.3%
NS(=O)(=O)c1ccc(O)c([N+](=O)[O-])c1 | 6.92 | 6.80 | – | – | – | – | – | – | – | – | – | – | – | – | – | – | – | – | – | – | –
Cc1cc(NC(=O)Nc2cc(S(N)(=O)=O)cc([N+](=O)[O-])c2O)ccc1F | 6.43 | 6.06 | – | – | – | – | – | – | – | – | – | – | – | – | – | – | – | – | – | – | –
NS(=O)(=O)c1cc(NC(=O)N[C@@H]2C(O)O[C@@H](CO)[C@H](O)[C@H]2O)c(O)c([N+](=O)[O-])c1 (some centres not stated) | 6.77 | 6.80 | – | – | – | – | – | – | – | – | – | – | – | – | – | – | – | – | – | – | –
CC(=O)OC[C@@H]1O[C@@H](OC(C)=O)[C@@H](NC(=O)Nc2cc(S(N)(=O)=O)cc([N+](=O)[O-])c2O)[C@H](OC(C)=O)[C@H]1OC(C)=O | 6.54 | 6.10 | Dose-dependent effect | < 3.70 | Dose-dependent effect | < 3.70 | Dose-dependent effect | < 3.70 | Dose-dependent effect | < 3.70 | Dose-dependent effect | < 3.70 | Dose-dependent effect | < 3.70 | 65.9 | 100 | 111 | 103 | 90.7 | 99.5 | viability at 30 µM (PC-3 [13]): 59.6%; viability at 100 µM (PC-3 [14]): 67.5%; viability at 200 µM (PC-3 [15]): 68.3%; viability at 30 µM (PC-3 [16]): 91.5%; viability at 100 µM (PC-3 [17]): 85.2%; viability at 200 µM (PC-3 [18]): 70.6%; viability at 30 µM (HT-29 [19]): 111%; viability at 100 µM (HT-29 [20]): 100%; viability at 200 µM (HT-29 [21]): 103%; viability at 30 µM (HT-29 [22]): 95.6%; viability at 100 µM (HT-29 [23]): 79.8%; viability at 200 µM (HT-29 [24]): 84.8%
